Measurements collected from several papers.
Each line is one published result; the experiments were not run side by side. In brackets after ≈: the same amount, converted by molar mass.
Organism: Klebsiella pneumoniae

`CCn1cc(C(=O)O)c(=O)c2cc(F)c(N3CCNCC3)cc21` gave an MBC of 2 µM (microbial killing, broth dilution; ATCC43816).
`Cc1ccc(C(C)C)cc1OCc1cn(-c2ccc([N+](=O)[O-])cc2)nn1` gave an IC50 of 122 µg/mL (≈ 346 µM) (microbial growth, broth dilution; ATCC700603).
For `CC(=O)NC[C@H]1CN(c2ccc(N3CCOCC3)c(F)c2)C(=O)O1`, the MIC was 1280 µM (microbial growth, broth dilution; ATCC700603).
The inhibition zone of `Cc1c(NN=C2SC(C(C#N)=Cc3ccccc3)=NC2=O)c(=O)n(-c2ccccc2)n1C` is reported as 14 mm (microbial growth, well diffusion; 100000 µg/mL).
For `O=C(O)c1cn(C2CC2)c2cc(N3CCNCC3)c(F)cc2c1=O`, the inhibition zone was 17 mm (microbial growth, disc diffusion; 100 µg/mL, 24 h).
The MIC of `CC[C@H]1OC(=O)[C@H](C)[C@@H](O[C@H]2C[C@@](C)(OC)[C@@H](O)[C@H](C)O2)[C@H](C)[C@@H](O[C@@H]2O[C@H](C)C[C@H](N(C)C)[C@H]2O)[C@](C)(OC)C[C@@H](C)C(=O)[C@H](C)[C@@H](O)[C@]1(C)O` is reported as 80 µM (microbial growth, broth dilution; ATCC700603).
For `CCOC(=O)C=c1[nH]c(=O)c(=Cc2cn(-c3ccccc3)nc2-c2ccccc2)s1`, the inhibition zone was 14 mm (microbial growth, well diffusion; 100000 µg/mL).
`O=C1C=C(O)C(=O)c2ccccc21` gave an IC50 of 123 µg/mL (≈ 709 µM) (microbial growth, broth dilution; ATCC700603).
`C[C@H]1[C@H](NC(=O)/C(=N\OC(C)(C)C(=O)O)c2csc(N)n2)C(=O)N1S(=O)(=O)O` has an MIC of 0.63 µM (microbial growth, broth dilution; ATCC700603).
`N#CC(=Cc1ccc([N+](=O)[O-])cc1)C1=NC(=O)C(=Cc2cn(-c3ccccc3)nc2-c2ccccc2)S1` has an inhibition zone of 22 mm (microbial growth, well diffusion; 100000 µg/mL).
For `Cc1ccc(C(C)C)cc1OCc1cn(-c2ccc(C(=O)O)cc2)nn1`, the IC50 was 261 µg/mL (≈ 743 µM) (microbial growth, broth dilution; ATCC700603).
For `Cc1c(CN(C)C(=O)/C=C/c2cnc3c(c2)CC(CCN)C(=O)N3)oc2ccccc12.Cl` (centres unmarked), the MIC was 4 µg/mL (microbial growth, broth dilution; BAA2470).
For `Cc1c(NN=C2SC(C(C#N)=Cc3ccc(Cl)cc3)=NC2=O)c(=O)n(-c2ccccc2)n1C`, the inhibition zone was 16 mm (microbial growth, well diffusion; 100000 µg/mL).
`Cc1ccc(C(C)C)cc1OS(=O)(=O)c1cccs1` gave an IC50 of 163 µg/mL (≈ 551 µM) (microbial growth, broth dilution; ATCC700603).
`O=C(N[C@H](CO)[C@H](O)c1ccc([N+](=O)[O-])cc1)C(Cl)Cl` gave an MIC of 80 µM (microbial growth, broth dilution; ATCC700603).
`N#CC(=Cc1ccccc1O)C1=NC(=O)C(=Cc2cn(-c3ccccc3)nc2-c2ccccc2)S1` gave an MBC of 0.5 µg/mL (microbial killing, broth dilution).
`Cc1ccc(-n2cc(COC3=CC(=O)c4ccccc4C3=O)nn2)cc1` has an IC50 of 220 µg/mL (≈ 638 µM) (microbial growth, broth dilution; ATCC700603).
